Laboratory results taken from ChEMBL document CHEMBL4007509, “Structural Optimizations of Thieno[3,2-b]pyrrole Derivatives for the Development of Metabolically Stable Inhibitors of Chikungunya Virus” (J Med Chem, 2017).
The source made the active and inactive calls. The calls are words filed in the database; no cut-off is given here.

What was measured:
Chikungunya virus [1] = assay: Antiviral activity against Chikungunya virus IMT infected in HEK 293T cells assessed as reduction in viral load measured up to 24 hrs by qRT-PCR analysis relative to control; assay type: functional, cell-based
Chikungunya virus [2] = assay: Antiviral activity against full length gluc-tagged Chikungunya virus 2013 Caribbean CNR20235 infected in HEK293T cells assessed as reduction in virus infection after 24 hrs by gaussia luciferase reporter gene assay; assay type: functional, cell-based; conditions: 2013 Caribbean CNR20235, HEK-293T
Chikungunya virus [3] = assay: Antiviral activity against wild type Chikungunya virus IMT infected in HEK293T cells administered 2 to 4 hrs prior to infection measured after 24 hrs post infection by FITC immunofluorescence-based single cell quantification high content screening assay; assay type: functional; conditions: HEK-293T
Chikungunya virus [4] = assay: Antiviral activity against wild type Chikungunya virus IMT infected in HEK293T cells administered 2 to 4 hrs prior to infection followed by cels incubation in absence of compound from 0 hrs post infection onwards measured after 24 hrs by measured after 24 hrs post infection by FITC immunofluorescence-based single cell quantification high content screening assay; assay type: functional; conditions: HEK-293T
[5] = Plasma concentration in C57BL/6 mouse at 10 mg/kg, po administered as single dose measured at 24 hrs by HPLC-MS/MS analysis; assay type: ADME, organism-based
Procedure, shortened: (§1)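 Male C57BL/6 mice received a single 3 mg/kg iv or 10 mg/kg po dose in 5% DMSO/70% PEG400/25% water. Plasma was sampled at set times over 24 h and analysed by HPLC-MS/MS, with a quantification limit of 0.5 ng/mL. Values are mean ± SD of three mice.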

[6] = Plasma concentration in C57BL/6 mouse at 3 mg/kg, iv administered as single dose measured at 24 hrs by HPLC-MS/MS analysis; assay type: ADME, organism-based; procedure, shortened: as §1
Chikungunya virus [7] = assay: Antiviral activity against wild type Chikungunya virus IMT infected in HEK293T cells administered during virus adsorption stage (0 hrs post infection) measured after 24 hrs post infection by FITC immunofluorescence-based single cell quantification high content screening assay; assay type: functional
Chikungunya virus [8] = assay: Antiviral activity against full length gluc-tagged Chikungunya virus IMT infected in human BJ cells assessed as reduction in virus infection after 24 hrs by gaussia luciferase reporter gene assay; assay type: functional, cell-based
Chikungunya virus [9] = assay: Antiviral activity against Chikungunya virus IMT infected in HEK 293T cells assessed as reduction in viral load at 5 uM measured up to 24 hrs by qRT-PCR analysis relative to control; assay type: functional
[10] = Plasma concentration in C57BL/6 mouse at 3 mg/kg, iv administered as single dose measured within 1 hr post dose by HPLC-MS/MS analysis; assay type: ADME, organism-based; procedure, shortened: as §1
[11] = Cytotoxicity against human BJ cells assessed as reduction in cell viability after 24 hrs by CellTiter-Glo luminescent assay; assay type: cell-based
Procedure, shortened: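 BJ human fibroblast viability was measured by CellTiter-Glo luminescence after 24 h exposure to serial dilutions. Data were normalized to untreated cells (100%) and reagent background (0%). CC50 came from a five-parameter asymmetric fit.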

Chikungunya virus [12] = assay: Antiviral activity against wild type Chikungunya virus IMT infected in HEK293T cells at 5 uM administered 2 to 12 hrs post infection measured after 24 hrs post infection by alpha virus detection based FITC immunofluorescence-based single cell quantification high content screening assay; assay type: functional
[13] = Terminal half life in C57BL/6 mouse at 3 mg/kg, iv; assay type: ADME, organism-based; conditions: in vivo, read-out: beta t1/2 (converted)
Procedure, shortened: (§2)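 Male C57BL/6 mice received a single 3 mg/kg iv or 10 mg/kg po dose of a solution in 5% DMSO, 70% PEG400 and 25% water. Results are terminal half-life (h), plasma clearance (mL min−1 kg−1), Vss (L/kg), Tmax (h), Cmax (ng/mL) and oral bioavailability. Values are mean ± SD of three mice.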

Onyong-nyong virus = assay: Antiviral activity against O'nyong-nyong virus Chad infected in HEK293T cells assessed as reduction in virus infection after 24 hrs by FITC-based assay; assay type: functional, cell-based; conditions: HEK-293T
Procedure, shortened: (§3)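 This was a pan-alphavirus panel against ONNV and SINV, read by immunofluorescence-based high content screen. Serial dilutions were normalized to untreated infection (100%) and noninfected cells (0%). The EC50, the concentration inhibiting 50% infectivity, came from a five-parameter asymmetric dose-response fit.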

[14] = Selectivity index, ratio of CC50 for HEK293T cells to EC50 for full length Gaussia princeps Gluc-tagged Chikungunya virus IMT; assay type: toxicity; conditions: human, read-out: Ratio CC50/EC50
[15] = Volume of distribution in steady state in C57BL/6 mouse at 3 mg/kg, iv; assay type: ADME, organism-based; conditions: in vivo, read-out: Vdss; procedure, shortened: as §2
Chikungunya virus [16] = assay: Antiviral activity against full length gluc-tagged Chikungunya virus 2008 Singapore SGP11 infected in HEK293T cells assessed as reduction in virus infection after 24 hrs by gaussia luciferase reporter gene assay; assay type: functional, cell-based; conditions: 2008 Singapore SGP11, HEK-293T
[17] = Terminal half life in C57BL/6 mouse at 10 mg/kg, po; assay type: ADME, organism-based; conditions: in vivo, read-out: beta t1/2 (converted); procedure, shortened: as §2
[18] = Cmax in C57BL/6 mouse at 10 mg/kg, po; assay type: ADME, organism-based; design: dose 10 mg/kg, route oral; conditions: in vivo; procedure, shortened: as §2
Chikungunya virus [19] = assay: Antiviral activity against wild type Chikungunya virus IMT infected in HEK293T cells assessed as reduction in virus infection after 24 hrs by FITC immunofluorescence-based single cell quantification high content screening assay; assay type: functional; conditions: HEK-293T
Chikungunya virus [20] = assay: Antiviral activity against Chikungunya virus IMT infected in HEK 293T cells assessed as reduction in viral load measured up to 24 hrs by qRT-PCR analysis; assay type: functional, cell-based
Sindbis virus = assay: Antiviral activity against Sindbis virus infected in HEK293T cells assessed as reduction in virus infection after 24 hrs by FITC-based assay; assay type: functional, cell-based; conditions: HEK-293T; procedure, shortened: as §3
[21] = Cytotoxicity against HEK293T cells assessed as reduction in cell viability after 24 hrs by CellTiter-Glo luminescent assay; assay type: cell-based, HEK-293T; conditions: human
Procedure, shortened: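 HEK 293T cell viability was measured by CellTiter-Glo luminescence after 24 h exposure to serial dilutions. Data were normalized to untreated cells (100%) and reagent background (0%). CC50, the concentration reducing viability by 50%, came from a five-parameter asymmetric fit.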

[22] = Half life in human liver microsomes; assay type: ADME, microsome
Procedure, shortened: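 Compounds were incubated with human liver microsomes. Half-life = ln(2)/slope, where the slope is ln(% detected) plotted against time, using the mean of at least 3 independent experiments.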

[23] = Tmax in C57BL/6 mouse at 10 mg/kg, po; assay type: ADME, organism-based; conditions: in vivo; procedure, shortened: as §2
Chikungunya virus [24] = assay: Antiviral activity against full length Gaussia princeps Gluc-tagged Chikungunya virus IMT infected in HEK293T cells assessed as reduction in virus infection after 24 hrs by Gaussia luciferase reporter gene assay; assay type: functional, cell-based; conditions: HEK-293T
[25] = Selectivity index, ratio of CC50 for human BJ cells to EC50 for full length Gaussia princeps Gluc-tagged Chikungunya virus IMT; assay type: toxicity; conditions: read-out: Ratio CC50/EC50
[26] = Plasma concentration in C57BL/6 mouse at 10 mg/kg, po administered as single dose measured within 1 hr post dose by HPLC-MS/MS analysis; assay type: ADME, organism-based; procedure, shortened: as §1
Chikungunya virus [27] = assay: Antiviral activity against wild type Chikungunya virus IMT infected in HEK293T cells administered 2 to 12 hrs post infection measured after 24 hrs post infection by FITC immunofluorescence-based single cell quantification high content screening assay; assay type: functional
[28] = Oral bioavailability in C57BL/6 mouse at 10 mg/kg; assay type: ADME, organism-based; conditions: in vivo; procedure, shortened: as §2
[29] = Plasma clearance in C57BL/6 mouse at 3 mg/kg, iv; assay type: ADME, organism-based; procedure, shortened: as §2
Liver = assay: Intrinsic clearance in human liver microsomes; assay type: ADME, microsome
Procedure, shortened: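 Intrinsic clearance was measured in human liver microsome incubation and expressed in μL min−1 mg−1 microsomal protein.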

Chikungunya virus [30] = assay: Antiviral activity against wild type Chikungunya virus IMT infected in HEK293T cells at 5 uM administered 2 to 4 hrs prior to infection followed by cels incubation in absence of compound from 0 hrs post infection onwards measured after 24 hrs by measured after 24 hrs post infection by FITC immunofluorescence-based single cell quantification high content screening assay; assay type: functional

In the case of CCCNC(=O)C1CCN(C(=O)c2cc3sc(-c4ccccc4)cc3n2Cc2ccc(OC)cc2)CC1, the Activity (Chikungunya virus [1]) is reported as “Dose-dependent effect”, the EC50 (Chikungunya virus [2]) is reported as 2.18 µM and the EC50 (Chikungunya virus [3]) is reported as 2.5 µM. For the same compound, the EC50 (Chikungunya virus [4]) was 14 to 15 µM, the concentration at 24 h [5] was under 0.5 ng/mL and the concentration at 24 h [6] was under 0.5 ng/mL. The Activity (Chikungunya virus [7]) was “Active”, the EC50 (Chikungunya virus [8]) was 5.07 µM and the “fold change (FC)” value (Chikungunya virus [9]) was over 50. The concentration at 1 h [10] was 2000 nM, the CC50 at 24 h [11] was over 100 µM and the Activity (Chikungunya virus [12]) was “inactive”. It also gave a half-life [13] of 2.07 h, an EC50 (Onyong-nyong virus) of 3.24 µM and a selectivity ratio [14] of over 20. It also gave a Vd [15] of 2.45 L/kg, an EC50 (Chikungunya virus [16]) of 2.26 µM and a half-life [17] of 2.37 h. The Cmax [18] was 720 ng/mL, the EC50 (Chikungunya virus [19]) was 4.03 µM and the inhibition (Chikungunya virus [20]) was “Dose-dependent effect”. For the same compound, the EC50 (Sindbis virus) was 1.65 µM, the CC50 at 24 h [21] was over 100 µM and the half-life [22] was 0.737 h. It also gave a Tmax [23] of 0.667 h, an EC50 (Chikungunya virus [24]) of 3.3 µM and a selectivity ratio [25] of over 20. The concentration at 1 h [26] was 2000 nM, the Activity (Chikungunya virus [27]) was “Active” and the bioavailability [28] was 22%. For the same compound, the clearance [29] was 18.6 mL/min/kg, the CLH (Liver) was 31.4 µL/min and the Activity (Chikungunya virus [30]) was “inactive”.
